Experimental data: PubChem BioAssay
Calls of active or inactive are those of the source.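 Rule for the calls, unless noted: active = viability at or under a set limit in both replicates, limit being median viability minus 3 SD (cut at about 48% in these data, passing the limit was not always enough); inconclusive = at or under the limit in just one replicate; inactive = at or above the limit in both replicates.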

Tests used:
[1] = reducers of endogenous Her2 protein level, primary screen, SKBR3 breast tumor cells, AlphaScreen, ATP viability (AID 461;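 active = Her2 level under about 52% in both replicate screens, with viability over 70% of control, limit read from the data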;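 for Her2 level: lower value means less Her2 protein in the cells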;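 for viability: percent of carrier control wells set as 100% viability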); conditions: 18-24 h, measured here: SKBR3 viability, ATP luminescence, at 10 µM
[2] = biological target: Receptor tyrosine-protein kinase erbB-2 (Homo sapiens) (UniProt P04626); experiment: as above; conditions: 18-24 h, at 10 µM, stronger effect = lower value
[3] = SK-BR-3 cell growth inhibitors, pilot screen, 24 h, human (AID 572;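 active = viability at or below 10% of carrier control in both of two separate runs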;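 note: compound exposure lasted between 18 and 24 h rather than exactly 24 h; 100% = carrier-treated control wells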); conditions: SK-BR-3 viability, CellTiter-Glo luminescence, at 10 µM, stronger effect = lower value
[4] = HUVEC growth inhibition – cell-based, human, primary screen (AID 575;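 active = viability at or below 30% in both replicate assays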;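 note: 100% = median of untreated cell wells with 0.1% DMSO on each plate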); conditions: HUVEC proliferation, CellTiter-Glo luminescence, 72 h; at 10 µM; stronger effect = lower value
How it was run: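 Test system: primary human umbilical vein endothelial cells; medium: endothelial basal medium with 2% FBS plus growth supplements; dosing: 10 µM compound only; times: 72 h treatment at 37 °C; signal: CTG luminescence; read-out: % viability relative to median vehicle-well signal on each plate; control set: vehicle and MePR control wells; plate: 384-well, collagen-coated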

[5] = growth inhibitors of H69AR lung tumor, primary screen, human, duplicate replicates (AID 580); conditions: H69AR lung tumor cells viability, ATP luminescence, 72 h; at 10 µM; stronger effect = lower value;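 note: 100% = mean luminescence of untreated wells and 0% = no signal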
[6] = reversal of MRP1-mediated doxorubicin resistance, pilot screen, H69AR cells, doxorubicin co-treatment (AID 601;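 active = viability loss from added drug above about 55%, and viability with drug at most 40%, in both replicates, limit read from the data, passing the limit was not always enough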); conditions: CellTiter-Glo, 72 h, at 10 µM; for differential viability (reversal): stronger effect = higher value
[7] = 384-well plate pilot, post-Golgi transport modulator project, inhibition of yeast transport mutant growth (AID 636; in the data active = inhibition above about 31%); conditions: absorbance 615 nm, about 18 h, stronger effect = higher value
[8] = growth suppression of yeast trafficking mutant, preliminary HTS, modulators of trafficking downstream of Golgi apparatus project, 1536-format plate, OD 615 nm (AID 637; in the data active = inhibition above about 30%); conditions: yeast transport mutant growth, absorbance 615 nm, 18 h; stronger effect = higher value
[9] = H69AR cells + 2 uM doxorubicin, measured here: viability with 2 uM doxorubicin, stronger effect = lower value
[10] = H69AR cells, compound alone cytotoxicity

Chain of Receptor tyrosine-protein kinase erbB-2 (Homo sapiens) (P04626 whole entry, looked up): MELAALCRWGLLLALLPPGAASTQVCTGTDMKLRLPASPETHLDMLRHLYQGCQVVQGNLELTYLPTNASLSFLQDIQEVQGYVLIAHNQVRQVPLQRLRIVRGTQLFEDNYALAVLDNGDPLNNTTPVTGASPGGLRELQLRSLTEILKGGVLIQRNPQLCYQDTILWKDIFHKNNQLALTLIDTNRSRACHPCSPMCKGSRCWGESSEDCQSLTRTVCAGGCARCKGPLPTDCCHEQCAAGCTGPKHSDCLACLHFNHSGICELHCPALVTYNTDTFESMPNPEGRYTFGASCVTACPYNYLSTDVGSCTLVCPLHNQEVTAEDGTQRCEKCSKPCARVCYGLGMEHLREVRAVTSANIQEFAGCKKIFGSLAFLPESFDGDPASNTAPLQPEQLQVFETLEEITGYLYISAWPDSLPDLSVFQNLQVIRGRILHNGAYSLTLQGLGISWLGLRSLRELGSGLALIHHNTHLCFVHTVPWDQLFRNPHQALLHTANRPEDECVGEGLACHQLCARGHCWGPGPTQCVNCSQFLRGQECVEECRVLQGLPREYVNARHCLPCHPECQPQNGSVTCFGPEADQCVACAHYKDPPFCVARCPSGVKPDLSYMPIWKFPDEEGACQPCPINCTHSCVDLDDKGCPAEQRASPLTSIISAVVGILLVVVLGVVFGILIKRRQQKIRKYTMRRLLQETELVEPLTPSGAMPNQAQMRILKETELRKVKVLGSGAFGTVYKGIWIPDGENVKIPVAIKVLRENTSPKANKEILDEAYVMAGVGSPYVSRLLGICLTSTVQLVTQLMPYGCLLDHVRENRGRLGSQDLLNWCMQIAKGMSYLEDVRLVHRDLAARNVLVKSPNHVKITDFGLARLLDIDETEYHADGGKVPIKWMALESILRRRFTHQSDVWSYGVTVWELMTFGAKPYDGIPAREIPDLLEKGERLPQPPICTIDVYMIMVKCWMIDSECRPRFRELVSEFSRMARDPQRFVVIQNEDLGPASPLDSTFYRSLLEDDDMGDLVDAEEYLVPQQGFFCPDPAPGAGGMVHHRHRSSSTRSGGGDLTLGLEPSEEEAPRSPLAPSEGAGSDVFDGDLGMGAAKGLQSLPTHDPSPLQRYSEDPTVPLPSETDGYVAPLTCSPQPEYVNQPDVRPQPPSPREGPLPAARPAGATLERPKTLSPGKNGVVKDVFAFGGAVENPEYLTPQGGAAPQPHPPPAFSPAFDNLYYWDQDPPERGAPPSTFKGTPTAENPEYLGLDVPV

Row | SMILES | viability [1] | Her2 level [2] | viability [3] | viability [4] | viability [5] | differential viability (reversal) ([6]; H69AR cells + 2 uM doxorubicin) | viability [6, 9] | viability [6, 10] | inhibition [7] | inhibition [8]
1 | COc1ccc(NC(=O)C(C)NS(=O)(=O)c2ccccc2)cc1Cl (stereo not given) | 92% | 99% (inactive) | 92% (inactive) | 98.4% (inactive) | 97.7% (inactive) | 6.73% (inactive) | 91% | 97.7% | -3.87% (inactive) | -6.19% (inactive)
2 | Cn1c(=O)c2nc(Cl)n(Cc3ccc(Cl)cc3Cl)c2n(C)c1=O | 96% | 75% (inactive) | 96% (inactive) | 105% (inactive) | 88.3% (inactive) | 12.5% (inactive) | 75.9% | 88.3% | -3.2% (inactive) | 7.58% (inactive)
3 | Cc1ccc(-n2ncc(C(=O)N3CCc4ccccc4C3)c2NC(=O)c2ccco2)cc1C | 94% | 92% (inactive) | 94% (inactive) | 83.6% (inactive) | 86.1% (inactive) | -3.83% (inactive) | 89.9% | 86.1% | -0.13% (inactive) | -3.44% (inactive)
4 | CCCCOn1c(C)c(C(=O)OCC)c2c3nonc3ccc21 | 98.5% | 114% (inactive) | 98.5% (inactive) | 63.5% (inactive) | 83.5% (inactive) | 15% (inactive) | 68.6% | 83.5% | 4.4% (inactive) | 27.6% (inactive)
5 | CCCCSCCCNC(=O)CS(=O)Cc1nc(-c2cccc(C)c2)oc1C (stereo not given) | 98.5% | 76% (inactive) | 98.5% (inactive) | 91.9% (inactive) | 87.5% (inactive) | -3.76% (inactive) | 91.2% | 87.5% | -1.58% (inactive) | -1% (inactive)
6 | COc1cc(OC)cc(-c2nnc(SCC(=O)Nc3cc(C)on3)o2)c1 | 92.5% | 81% (inactive) | 92.5% (inactive) | 82.7% (inactive) | 79.6% (inactive) | -7.97% (inactive) | 87.6% | 79.6% | -5.53% (inactive) | -4.33% (inactive)
7 | COCCN(C(=O)c1csnn1)C(C(=O)NC(C)(C)C)c1cccc(OC)c1 (stereo not given) | 89.5% | 91% (inactive) | 89.5% (inactive) | 120% (inactive) | 97.9% (inactive) | 0.985% (inactive) | 96.9% | 97.9% | -4.4% (inactive) | 0% (inactive)
8 | CC(C)CNC(=O)C1CC(=O)OC12CCCCC2 (stereo not given) | 100% | 95% (inactive) | 100% (inactive) | 112% (inactive) | 113% (inactive) | 22.3% (inactive) | 90.5% | 113% | -8.11% (inactive) | 4.92% (inactive)
9 | Cn1c(SCc2cccc3ccccc23)nnc1-c1ccco1 | 76% | 98.5% (inactive) | 76% (inactive) | 126% (inactive) | 92.4% (inactive) | 7.87% (inactive) | 84.5% | 92.4% | -0.93% (inactive) | -6.94% (inactive)
10 | Cc1nc2sc(C(c3ccco3)N3CCN(c4ccccc4F)CC3)c(O)n2n1 (stereo not given) | 97% | 85% (inactive) | 97% (inactive) | 101% (inactive) | 97.5% (inactive) | 7.17% (inactive) | 90.3% | 97.5% | -6.27% (inactive) | 0.95% (inactive)
11 | CCOC(=O)c1c(NC(=O)CSc2nnc(-c3cccnc3)o2)sc(C)c1C | 120% | 104% (inactive) | 120% (inactive) | 103% (inactive) | 99.1% (inactive) | 14% (inactive) | 85.1% | 99.1% | -4.34% (inactive) | -8.73% (inactive)
12 | COC(=O)c1ccc(CSc2nc3c(cnn3-c3ccc(C)c(C)c3)c(=O)[nH]2)o1 | 90% | 91.5% (inactive) | 90% (inactive) | 18.9% (active) | 88.4% (inactive) | 10.6% (inactive) | 77.8% | 88.4% | -3.6% (inactive) | -1.64% (inactive)
13 | O=S(=O)(Nc1ccccn1)c1ccc(Oc2ccccc2)cc1 | 88% | 87.5% (inactive) | 88% (inactive) | 87.8% (inactive) | 98.8% (inactive) | 10.5% (inactive) | 88.3% | 98.8% | -2.57% (inactive) | -1.11% (inactive)
14 | Cc1cc(C)nc(Sc2ccc3nnc(C(F)(F)C(F)(F)C(F)(F)F)n3n2)n1 | 83.5% | 86.5% (inactive) | 83.5% (inactive) | 99.6% (inactive) | 102% (inactive) | 14.1% (inactive) | 87.6% | 102% | -6.89% (inactive) | 3.93% (inactive)
15 | NC(=O)NC(c1ccccc1)c1ccccc1F (stereo not given) | 91% | 106% (inactive) | 91% (inactive) | 91.6% (inactive) | 105% (inactive) | 6.78% (inactive) | 98.3% | 105% | -0.51% (inactive) | -8% (inactive)
16 | Cc1[nH]c(=O)[nH]c(=O)c1S(=O)(=O)N1c2ccc(F)cc2CCC1C (stereo not given) | 97.5% | 90% (inactive) | 97.5% (inactive) | 100% (inactive) | 95.7% (inactive) | -3.9% (inactive) | 99.6% | 95.7% | -6.97% (inactive) | 3.17% (inactive)
